We go through three compounds from article PMC12373759 (Communications Medicine, 2025).

Values joined by “and” are separate entries in the source; they are usually repeats but may differ in a detail not shown here. Identical values can stand only once. Bridge positions count the residues as written; N and C are the ends. Square brackets hold non-standard residues; d marks the D form. Peptide text beside a SMILES is read from it. * marks the point of attachment. DOTA = O=C(O)CN1CCN(CC(=O)O)CCN(CC(=O)*)CCN(CC(=O)O)CC1; Thr(ol) = C[C@@H](O)[C@H](N)CO

Data set [1] relates to corticotropinomas. Particulars: PET/CT; cited from earlier work.
The nature of data set [2]: Stability in human serum at 37 °C. The format is in vitro ADME.
Data set [3] in a line: Sterility test. Particulars: no visible growth or turbidity for up to 14 days.
Data set [4] in a line: Endotoxin test. The conditions noted are these: V = 2 mL, dilution factor 10; limit <175 EU/V. The gist of the method:
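Chromogenic endotoxin assay per USP 85 on the in-house-prepared radiotracer. Results and the acceptance limit are expressed as endotoxin units per injection volume (EU/V).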

The test system of data set [5] is corticotropinoma. Particulars: cited from earlier work.
Data set [6] is described as follows: Ex vivo biodistribution in healthy Wistar rats. The gist of the method: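 Nine healthy male Wistar rats (16 weeks, 274 ± 13 g) each received 8 ± 1.1 MBq radiotracer IV via the penile vein. Under ketamine (40 mg/kg) plus xylazine (4 mg/kg) anaesthesia, rats were killed by cervical dislocation at 30, 60 and 120 min (n = 3 per time). Organs were weighed and gamma-counted (NaI(Tl)). %ID/g used injected counts corrected for injection-site and syringe residues. Blood pool was taken as 7% of body weight. Mean ± SD.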

Data set [7] in a line: Plasma protein binding, TCA precipitation method. The format is in vitro ADME. Particulars: 37 °C, 10% TCA.
The nature of data set [8]: Shelf-life / stability in normal saline. The format is physicochemical. An outline of the steps: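 Shelf-life: radiotracer kept in normal saline at room temperature and examined for up to 4 h.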
For data set [9], the target named is T1, recombinant human V1b receptor (Homo sapiens, UniProt P47901).
T1 sequence (P47901 1-424): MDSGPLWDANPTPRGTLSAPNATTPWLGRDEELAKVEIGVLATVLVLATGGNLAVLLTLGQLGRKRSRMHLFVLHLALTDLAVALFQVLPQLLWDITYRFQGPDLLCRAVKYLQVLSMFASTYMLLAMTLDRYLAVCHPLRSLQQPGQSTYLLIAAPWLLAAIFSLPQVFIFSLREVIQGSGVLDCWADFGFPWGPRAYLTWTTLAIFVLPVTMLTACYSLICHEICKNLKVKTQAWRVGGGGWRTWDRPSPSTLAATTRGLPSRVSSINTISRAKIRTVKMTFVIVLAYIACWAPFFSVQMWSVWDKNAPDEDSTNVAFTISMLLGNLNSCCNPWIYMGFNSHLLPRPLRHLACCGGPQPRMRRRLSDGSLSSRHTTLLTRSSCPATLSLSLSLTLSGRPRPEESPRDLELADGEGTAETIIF
Briefly: In-vitro receptor binding assay.

The conditions of data set [10]: cited from earlier work.

As to `OC[C@H]1OC(O)[C@H]([18F])[C@@H](O)[C@@H]1O` (some centres unmarked) [[^18F]FDG], in data set [1], the sensitivity for corticotropinomas is recorded as 40%.

As for `C[C@@H](O)[C@@H](CO)NC(=O)[C@@H](CCCNC(=N)N)NC(=O)[C@@H]1CCCN1C(=O)[C@@H]1CSSC[C@H](NC(=O)[C@H](Cc2ccccc2)NC(=O)CN2CCN(CC(=O)O)CCN(CC(=O)O)CCN(CC(=O)O)CC2)C(=O)N[C@@H](Cc2ccc(O)cc2)C(=O)N[C@@H](Cc2ccccc2)C(=O)N[C@@H](CCC(N)=O)C(=O)N[C@@H](CC(N)=O)C(=O)N1` [[^68Ga]Ga-DOTA-mDesmo, metal not drawn] ({DOTA}-FCYFQNCP[dR][Thr(ol)]; disulfide 2-7), the “stability (single radio peak at Rf 0.0)” value in data set [2] is listed as “up to 4 h”; in [8] (PBS, 37 °C), “up to 4 h”. In [3], the sterility entry is “sterile”. Moreover, in [4], the endotoxin value was 8.6 ± 1.2 EU/V. For the same compound, in data set [5] (4 patients of ECS), the “uptake in the pituitary of patients with ECS” value is “no uptake”. Moreover, in [5] (PET/CT, 24 patients of CD), the diagnostic accuracy is 100%. Besides, the “patients of CD in whom the pituitary tumor was localized” value in data set [5] (of 24 patients of CD) is given as 24 patients. Moreover, the “total blood pool, share of the injected activity” value in data set [6] (120 min, blood volume assumed 7% of body weight) was ~ 3%. Besides, in [6] (rat, in vivo), the route of excretion result is listed as “primarily excreted via the renal route”. In data set [6] (time following administration), the “clearance from muscles, lungs, adrenals, liver, pancreas, spleen and heart” value is given as at most 120 min. The fraction unbound (commonly the share of the substance not bound to proteins or other matrix) at 1 h in [7] was 0.344. In data set [8] (normal saline, room temperature), the “shelf-life (single radio peak at Rf 0.0)” value is given as “up to 4 h”. Also, the “Binding (%) (Mean ± SD)” value in data set [9] (V1b 15.6 nM, tracer 0.3 µM) is 5.1 ± 1.3%; in [9] (V1b 62.5 nM, tracer 0.3 µM), 25.7 ± 2.4%; in data set [9] (V1b 125 nM, tracer 0.3 µM), 30.7 ± 1.9%; in data set [9] (V1b 250 nM, tracer 0.3 µM) it was 44 ± 2.2%; in data set [9] (V1b 250 nM, tracer 0.3 µM + cold DOTA-mDesmo 5 µM), 38.8 ± 1.7%; in data set [9] (V1b 250 nM, tracer 0.3 µM + cold DOTA-mDesmo 20 µM), 22% and 22.1 ± 2.1%.

With Desmopressin, the plasma half-life in [10] was ~ 55 min.
